Data set [1] is described as follows: AUC in rat at 10 mg/kg, po. The following applies: plasma. Format: ADME, organism-based. The arrangement: dose 10 mg/kg, route oral. In a few lines:
(§1)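 Oral dosing at 10 mg/kg as a solution of the sodium salt in 20% HPβCD, n = 4 animals per group.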

Data set [2] can be described thus: Oral bioavailability in mouse at 10 mg/kg. Format: ADME, organism-based. Particulars: in vivo. Put shortly:
as §1

The nature of data set [3]: Half life in rat at 10 mg/kg, po. The arrangement: dose 10 mg/kg, route oral. It is filed as ADME, organism-based. The following applies: in vivo. Put shortly:
as §1

Data set [4] is described as follows: Oral bioavailability in rat at 10 mg/kg. Format: ADME, organism-based. Particulars: in vivo. Put shortly: as §1
The nature of data set [5]: Volume of distribution at steady state in rat at 2 mg/kg, iv. Format: ADME, organism-based. The arrangement: dose 2 mg/kg, route intravenous. The following applies: in vivo, read-out: Vdss. In a few lines: (§2)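 Intravenous dosing at 2 mg/kg as a solution of the sodium salt in 20% HPβCD, n = 4 animals per group. Vss derived from the plasma pharmacokinetic profile.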
The subject of the next data set is Rattus norvegicus. As to the kind of experiment: Reversal of carrageenan-induced thermal hypersensitivity in po dosed Sprague-Dawley rat measured at 100 mins. Format: functional. Put shortly: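 Male Sprague−Dawley rats (195−350 g), intraplantar CFA (100 μL, 1:1 CFA:saline) with testing 24 h later, or carrageenan-λ (200 μL, 10 mg/mL) with testing 3 h later. Radiant heat withdrawal latency, 10−15 s baseline, 20 s cutoff; rats with ≥25% latency drop kept. Oral dosing at 2.5 mL/kg. Percent reversal = (treatment − post)/(pre − post) × 100, scored blind.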

In data set [6] the target is T1, Transient receptor potential cation channel subfamily V member 2 (Homo sapiens) (UniProt Q9Y5S1).
T1 sequence (whole entry): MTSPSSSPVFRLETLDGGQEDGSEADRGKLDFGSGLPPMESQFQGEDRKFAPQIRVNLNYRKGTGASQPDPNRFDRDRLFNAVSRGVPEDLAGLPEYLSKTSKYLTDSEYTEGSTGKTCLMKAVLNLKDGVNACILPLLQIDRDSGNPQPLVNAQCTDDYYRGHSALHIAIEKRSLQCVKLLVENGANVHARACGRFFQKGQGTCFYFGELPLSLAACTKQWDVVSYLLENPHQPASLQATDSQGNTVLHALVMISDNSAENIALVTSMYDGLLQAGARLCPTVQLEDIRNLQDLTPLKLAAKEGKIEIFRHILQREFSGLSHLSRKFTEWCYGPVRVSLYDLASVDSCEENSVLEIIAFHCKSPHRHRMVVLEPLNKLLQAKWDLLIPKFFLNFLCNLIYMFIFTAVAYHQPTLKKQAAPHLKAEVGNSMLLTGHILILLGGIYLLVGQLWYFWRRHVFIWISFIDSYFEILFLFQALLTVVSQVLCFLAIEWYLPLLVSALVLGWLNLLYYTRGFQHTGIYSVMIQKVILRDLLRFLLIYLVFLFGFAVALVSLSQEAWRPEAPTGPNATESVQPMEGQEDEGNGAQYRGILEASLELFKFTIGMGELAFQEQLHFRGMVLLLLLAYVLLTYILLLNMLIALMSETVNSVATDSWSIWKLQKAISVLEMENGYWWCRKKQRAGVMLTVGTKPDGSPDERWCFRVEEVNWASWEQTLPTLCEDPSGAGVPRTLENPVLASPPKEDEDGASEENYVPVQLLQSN
The data set can be described thus: Effect on TRPV2 (unknown origin).

Data set [7] can be described thus: Half life in dog at 2 mg/kg, iv. Format: ADME, organism-based, Canis lupus familiaris. The arrangement: dose 2 mg/kg, route intravenous. The following applies: in vivo. In a few lines:
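Intravenous dosing at 2 mg/kg as a solution of the sodium salt in 20% HPβCD, n = 4 animals per group.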

Data set [8] is described as follows: Volume of distribution at steady state in mouse at 2 mg/kg, iv. Format: ADME, organism-based. Further details: dose 2 mg/kg, route intravenous. The following applies: in vivo, read-out: Vdss. Put shortly: as §2
Data set [9] is described as follows: Cmax in dog at 10 mg/kg, po. Format: ADME, organism-based, Canis lupus familiaris. The arrangement: dose 10 mg/kg, route oral. Particulars: in vivo. Put shortly:
as §1

Data set [10] in a line: Metabolic stability in rat liver microsomes assessed as compound remaining after 10 mins. The following applies: liver microsomes, read-out: Stability. Format: ADME. Put shortly:
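Compound incubated 10 min with liver microsomes of the stated species; amount of parent remaining reported as percent.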
(Microsomes from liver hold many membrane-bound enzymes, among them those of drug oxidation.)

The source made the active and inactive calls.

The term AUC denotes concentration integrated over time. What is called bioavailability is dose-corrected exposure relative to a reference, in per cent. A low value points to little systemic uptake. Broadly, the half-life is how long it takes for the measured level to halve. The ED50 is the dose that gives a 50% effect, or the effect in half of the subjects. A word on the Cmax: it is the maximum level reached in the sampled fluid or tissue.

The molecule `CC(C)(O)c1ccccc1-c1ccc2[nH]c(/C=C/c3ccc(C(F)(F)F)cc3)nc2c1` gave an AUC in [1] of 4200 ng·h/mL. Further, the bioavailability amounted to 83.3% in [2] and 51% in data set [4]. The half-life in data set [3] was 3.8 h; in data set [7] it was 1.1 h. For the same molecule, the Vd in [5] was found to be 10 L/kg; in data set [8], 2.5 L/kg. The ED50 in the data set with Rattus norvegicus turned out to be 0.18 mg/kg. Further, in the data set on Rattus norvegicus, the ED80 is 0.48 mg/kg. For the same molecule, the result in data set [6] was inactive. In addition, the concentration in [9] peaked (Cmax) at 1610 ng/mL. The remaining at 10 min in [10] worked out at 93%.

The values are drawn from ChEMBL document CHEMBL3425511 (J Med Chem, 2015).
